≈ marks a conversion by molar mass, not a printed value. Where a SMILES comes first, the peptide text is derived from it. The star is where a group is joined. hSer(lactone) = O=C1OCC[C@@H]1N*
Columns and labels:
[1] = system: five pathogenic bacterial strains, including three Gram‐positive and two Gram‐negative strains; assay: Antimicrobial assay; assay type: cell-based; details: read-out: MIC against all pathogenic bacterial strains tested
Procedure, shortened: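 Broth microdilution MIC of a recombinant test peptide (RP-HPLC purified, >95%). E. coli ATCC 12014, S. aureus ATCC 25923, P. acnes ATCC 6919, P. gingivalis ATCC 33277 and S. mutans ATCC 25175 were grown overnight at 37°C in LB or BHI and diluted in the same medium. Serial peptide dilutions were mixed 1:1 with bacteria (final 5 × 10^4 CFU/mL) and incubated 37°C, 24 h. Ampicillin and magainin-2 were positive controls. Three independent repeats, mean ± SD.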

[2] = system: Staphylococcus aureus; assay type: cell-based; details: S. aureus; LB at pH 3.7–8.7
[3] = system: Staphylococcus aureus strain; assay type: cell-based; details: aqueous peptide solution (10 μg/mL) heated at 100°C for 60 min, cooled 30 min
[4] = Degradation assay with resting cell suspensions; assay type: in vitro ADME, Lactobacillus plantarum subsp. plantarum; details: pH 7
Procedure, shortened: (§1)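 Resting-cell peptidase assay. Mid-exponential cultures (OD600 = 0.5) were pelleted at 10,000 g, 15 min, 4°C, washed twice and resuspended 20-fold concentrated in 10 mmol/L phosphate buffer, pH 7.0. Test peptide solution (400 μg/mL) was mixed 1:1 with cells (final 10^8 CFU/mL) and incubated at 37°C, sampled at 30 and 60 min (also 4 h for L. plantarum). Read-out was RP-HPLC peptide remaining versus a no-bacteria control; fragments were identified by LC-MS/MS.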

[5] = Degradation assay with resting cell suspensions; assay type: in vitro ADME; details: resting cell suspension of Staphylococcus aureus ATCC 25923, pH 7
Procedure, shortened: as §1

Structure (SMILES)	MIC [1]	MIC within the limits of pH (3.7–8.7) solutions [2]	MIC against S. aureus strain under the conditions of heat treatment [3]	metabolised at 1 h, 200 μg/mL [4]	metabolised at 1 h, 200 μg/mL [5]
CC1(C)S[C@@H]2[C@H](NC(=O)[C@H](N)c3ccccc3)C(=O)N2[C@H]1C(=O)O [Ampicillin, ampicillin]	5 to 7.5 µg/mL (≈ 14.3 to 21.5 µM)	–	–	–	–
CC[C@H](C)[C@H](NC(=O)[C@H](Cc1c[nH]c2ccccc12)NC(=O)[C@H](CCC(=O)O)NC(=O)[C@H](CCCCN)NC(=O)[C@@H](NC(=O)[C@H](CCCCN)NC(=O)[C@@H](N)CC(N)=O)C(C)C)C(=O)N[C@@H](CCCCN)C(=O)N[C@@H](Cc1ccc(O)cc1)C(=O)N[C@@H](CC(C)C)C(=O)N[C@@H](CCCCN)C(=O)N[C@@H](CO)C(=O)N[C@@H](CC(C)C)C(=O)N[C@@H](Cc1ccccc1)C(=O)N[C@@H](CO)C(=O)N[C@H]1CCOC1=O [LPcin‐YK3] (H-NKVKEWIKYLKSLFS-{hSer(lactone)})	–	0.62 μg/mL	0.62 µg/mL	~79.3%	10.8%

Source: paper PMC7379261 (Journal of Peptide Science, 2020)
